Assay results taken from ChEMBL document CHEMBL1255538, “Synthesis and molecular docking study of novel coumarin derivatives containing 4,5-dihydropyrazole moiety as potential antitumor agents” (Bioorg Med Chem Lett, 2010).
Converted amounts (≈) assume the structure as drawn.

How the values were obtained:
[1] = molecular target: DNA polymerase I, thermostable (Thermus aquaticus, UniProt P19821); assay: Inhibition of Taq polymerase
How it was run: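 Taq polymerase inhibition was monitored alongside the modified TRAP assay to detect interference with the amplification step. IC50 was the concentration giving 50% Taq polymerase inhibition.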

[2] = molecular target: Telomerase reverse transcriptase (Homo sapiens, UniProt O14746); assay: Inhibition of telomerase in human SGC7901 cells by TRAP assay; assay type: cell-based, SGC-7901
Sequence of Telomerase reverse transcriptase (O14746 whole entry): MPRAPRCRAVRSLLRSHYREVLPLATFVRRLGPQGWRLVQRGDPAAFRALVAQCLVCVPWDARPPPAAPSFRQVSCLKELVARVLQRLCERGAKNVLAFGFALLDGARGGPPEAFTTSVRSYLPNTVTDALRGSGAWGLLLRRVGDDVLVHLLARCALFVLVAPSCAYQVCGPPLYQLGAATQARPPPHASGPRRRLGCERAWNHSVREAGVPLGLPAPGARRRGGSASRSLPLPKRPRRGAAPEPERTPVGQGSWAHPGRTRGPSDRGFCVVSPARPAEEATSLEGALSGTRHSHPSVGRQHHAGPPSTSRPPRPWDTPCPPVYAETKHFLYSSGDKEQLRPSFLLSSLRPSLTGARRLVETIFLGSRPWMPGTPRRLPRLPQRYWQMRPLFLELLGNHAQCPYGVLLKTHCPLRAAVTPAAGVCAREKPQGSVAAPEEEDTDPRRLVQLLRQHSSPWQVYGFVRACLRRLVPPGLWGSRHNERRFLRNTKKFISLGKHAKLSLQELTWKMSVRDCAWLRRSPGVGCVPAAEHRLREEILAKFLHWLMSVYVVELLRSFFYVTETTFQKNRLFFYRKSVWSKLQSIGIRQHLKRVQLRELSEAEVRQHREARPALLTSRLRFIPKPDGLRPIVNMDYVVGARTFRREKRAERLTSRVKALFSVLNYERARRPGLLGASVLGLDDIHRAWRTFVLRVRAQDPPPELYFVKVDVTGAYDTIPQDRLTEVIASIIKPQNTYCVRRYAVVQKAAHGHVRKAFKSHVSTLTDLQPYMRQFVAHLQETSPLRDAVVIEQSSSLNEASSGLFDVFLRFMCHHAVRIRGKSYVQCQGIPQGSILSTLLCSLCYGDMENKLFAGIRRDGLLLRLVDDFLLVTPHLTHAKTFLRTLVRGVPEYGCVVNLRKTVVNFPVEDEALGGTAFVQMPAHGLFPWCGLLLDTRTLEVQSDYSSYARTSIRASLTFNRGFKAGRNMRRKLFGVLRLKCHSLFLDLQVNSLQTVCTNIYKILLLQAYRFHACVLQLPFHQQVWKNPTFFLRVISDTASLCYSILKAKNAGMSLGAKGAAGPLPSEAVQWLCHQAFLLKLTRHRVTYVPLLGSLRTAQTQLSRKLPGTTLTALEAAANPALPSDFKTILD
How it was run: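 Modified TRAP assay using SGC-7901 cell extract as the telomerase source. IC50 taken from three experiments in triplicate, mean ± SD.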

PC-3 = assay: Cytotoxicity against human PC3 cells after 48 hrs by MTT assay; assay type: functional, cell-based
How it was run: (§1)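 Tumour cells grown to log phase in RPMI 1640 with 10% FBS, seeded at 3 × 10⁴ cells/mL, preincubated 24 h at 37 °C, 5% CO₂. Test samples at pre-set concentrations were added to 6 wells, with 5-fluorouracil as positive reference, for 48 h. MTT was then added for 4 h, formazan was dissolved in DMSO and absorbance read at 570 nm. IC50 from three experiments in triplicate, mean ± SD.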

A-431 = assay: Cytotoxicity against human A431 cells after 48 hrs by MTT assay; assay type: functional, cell-based; how it was run: as §1
SGC-7901 [3] = assay: Cytotoxicity against human SGC7901 cells after 48 hrs by MTT assay; assay type: functional, cell-based; how it was run: as §1
SGC-7901 [4] = assay: Selectivity index, ratio of IC50 for Taq polymerase to IC50 for telomerase in human SGC7901 cells; assay type: cell-based
How it was run: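 Ratio of the concentration giving 50% Taq polymerase inhibition to the concentration giving 50% telomerase inhibition. Telomerase was measured by modified TRAP with SGC-7901 cell extract.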

[5] = Homo sapiens, PC-3, 48 h, read-out: IC50
[6] = Homo sapiens, A-431, 48 h, read-out: IC50
[7] = Homo sapiens, SGC-7901, 48 h, read-out: IC50

Sequence of DNA polymerase I, thermostable (P19821 whole entry): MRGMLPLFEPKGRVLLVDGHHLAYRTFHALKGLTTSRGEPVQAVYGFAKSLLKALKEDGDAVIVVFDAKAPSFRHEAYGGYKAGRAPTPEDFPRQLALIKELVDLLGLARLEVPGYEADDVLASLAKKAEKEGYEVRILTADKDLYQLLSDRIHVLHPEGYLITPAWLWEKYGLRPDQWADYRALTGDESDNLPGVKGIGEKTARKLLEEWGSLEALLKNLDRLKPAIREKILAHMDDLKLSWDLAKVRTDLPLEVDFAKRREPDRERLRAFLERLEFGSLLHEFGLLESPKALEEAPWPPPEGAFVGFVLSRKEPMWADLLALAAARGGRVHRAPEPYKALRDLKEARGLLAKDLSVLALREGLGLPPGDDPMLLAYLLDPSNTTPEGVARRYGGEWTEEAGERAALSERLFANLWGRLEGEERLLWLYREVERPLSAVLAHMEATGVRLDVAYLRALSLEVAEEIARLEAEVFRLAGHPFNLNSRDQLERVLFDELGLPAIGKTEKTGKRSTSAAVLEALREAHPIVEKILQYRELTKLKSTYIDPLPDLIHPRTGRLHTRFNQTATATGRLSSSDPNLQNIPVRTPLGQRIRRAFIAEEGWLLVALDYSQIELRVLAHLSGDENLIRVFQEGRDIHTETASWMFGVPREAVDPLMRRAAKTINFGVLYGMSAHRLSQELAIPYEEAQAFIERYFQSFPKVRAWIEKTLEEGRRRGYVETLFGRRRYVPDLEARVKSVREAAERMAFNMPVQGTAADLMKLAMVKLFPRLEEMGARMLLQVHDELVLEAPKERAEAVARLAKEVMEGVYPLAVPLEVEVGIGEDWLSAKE

Compound	IC50 ([1]; read-out: IC50) [µM]	IC50 ([2]; read-out: IC50) [µM]	IC50 (PC-3; [5]) [mg/L]	IC50 (A-431; [6]) [mg/L]	IC50 (SGC-7901 [3]; [7]) [mg/L]	Selectivity Index (SGC-7901 [4])	IC50 [1]	IC50 ([2]; sgc-7901)	IC50 (A-431; a-431)	IC50 (SGC-7901 [3]; sgc-7901)	IC50 (PC-3; pc-3)
CC(=O)N1N=C(c2cc3ccccc3oc2=O)CC1c1ccccc1 (centres undefined)	6	2	40.2 (≈ 121 µM)	51.7 (≈ 156 µM)	2.69 (≈ 8.09 µM)	3					
CC(=O)N1N=C(c2cc3ccccc3oc2=O)CC1c1ccc(Cl)cc1Cl (centres undefined)	20.7	9.6	46.7 (≈ 116 µM)	68.7 (≈ 171 µM)	39.9 (≈ 99.5 µM)	2.1					
CC1=NN(C=O)C(c2ccccc2O)C1 (centres undefined)			65.1 (≈ 319 µM)				Not Active	Not Active	Not Active	Not Active	
CC(=O)N1N=C(c2cc3ccccc3oc2=O)CC1c1ccc(O)cc1 (centres undefined)	58.5	29.1	58.7 (≈ 169 µM)	73 (≈ 209 µM)	35.9 (≈ 103 µM)	2					
O=c1[nH]cc(F)c(=O)[nH]1 [FLUOROURACIL]			2.48 (≈ 19.1 µM)	2.17 (≈ 16.7 µM)							
CC(=O)N1N=C(c2cc3c(Br)cccc3oc2=O)CC1c1ccc(O)cc1 (centres undefined)	10	4	38.8 (≈ 90.7 µM)	68.3 (≈ 160 µM)	22.3 (≈ 52.3 µM)	2.5					
CC(=O)N1N=C(c2cc3ccccc3oc2=O)CC1c1ccccc1Cl (centres undefined)	16.8	6.5	55.1 (≈ 150 µM)	50.6 (≈ 138 µM)	29.9 (≈ 81.6 µM)	2.6					
COc1ccc(/C=C/C(=O)c2cc3ccccc3oc2=O)cc1							Not Active	Not Active	Not Active	Not Active	Not Active
CC[n+]1c(-c2ccccc2)c2cc(N)ccc2c2ccc(N)cc21 [HOMIDIUM BROMIDE]		2.5									
COc1ccc(C2CC(c3cc4ccccc4oc3=O)=NN2C(C)=O)cc1 (centres undefined)		36.7		68.7 (≈ 190 µM)	48.7 (≈ 134 µM)		Not Active				Not Active
CC(=O)N1N=C(c2cc3c(Br)cccc3oc2=O)CC1c1ccccc1 (centres undefined)	4	1.8	58.1 (≈ 141 µM)	48.1 (≈ 117 µM)	28.9 (≈ 70.3 µM)	2.2					
